Series [1] concerns Splenocyte. As to the kind of experiment: Immunosuppressive activity against sheep erythrocytes-induced humoral immune response in CBA mouse splenocyte assessed as inhibition antibody forming cells at 100 ug/ml after 4 days. The arrangement: scale not given: the % may be the effect or the level left. It counts as functional. The method in brief:
(§1)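 Donor CBA mice (12-week-old, both sexes) sensitized with 0.2 ml of 1% SRBC suspension; spleens harvested four days later, erythrocytes lysed with 0.83% ammonium chloride. Splenocytes (5 ×10⁶/ml/well) cultured with SRBC (0.1 ml of 0.005% suspension) plus peptides (DMSO, then medium). After four days, antibody-forming cells counted; mean AFC numbers from quadruplicate wells ± SE.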

The next series deals with T-cell. Nature of the series: Immunosuppressive effect on CBA mouse T cells assessed as inhibition of mitogen-induced proliferation at 100 ug/ml after 3 days by MTT assay. The format is functional, cell-based.
A short description of series [2]: Toxicity in mouse WEHI164 clone 13 cells at 100 ug/ml after 24 hrs by MTT assay. As to conditions: wehi-164, 24 h. The method in brief: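 WEHI 164.13 cells exposed 24 h to peptides (DMSO then culture medium) or DMSO control solutions. Viability measured by MTT colorimetric method and expressed as percentage of OD relative to matching solvent dilutions (taken as 100%). Student's t-test for statistics.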
(Tetrazolium dyes change colour on reduction, which living cells bring about.)

Another series deals with B. As to the kind of experiment: Immunosuppressive effect on CBA mouse B cells assessed as inhibition of mitogen-induced proliferation after 3 days by MTT assay. It counts as functional, cell-based.
The subject of series [3] is Splenocyte. As to the kind of experiment: Immunosuppressive activity against sheep erythrocytes-induced humoral immune response in CBA mouse splenocyte assessed as inhibition antibody forming cells after 4 days. The format is functional, cell-based. The essentials: as §1

Structures are written as SMILES. The source made the active and inactive calls. The calls are words filed in the database; no cut-off is given here. Non-standard residues stand in square brackets, D forms with d. Residues, ends and D or L forms follow the SMILES beside them. hPhe = N[C@@H](CCc1ccccc1)C(=O)O

Turning to `CC[C@H](C)[C@@H]1NC(=O)[C@H](CC(C)C)NC(=O)[C@H](Cc2ccccc2)NC(=O)[C@H](CCc2ccccc2)NC(=O)[C@@H]2CCCN2C(=O)[C@@H]2CCCN2C(=O)[C@H](C(C)C)NC(=O)[C@H](CC(C)C)NC(=O)[C@H]([C@@H](C)CC)NC1=O` (cyclo(FLIILVPP[hPhe])), in the series with Splenocyte [1], the Activity was 94.5%. Further, the result in the series with T-cell was Active.
With `CC[C@H](C)[C@@H]1NC(=O)[C@H](CC(C)C)NC(=O)[C@H](CCc2ccccc2)NC(=O)[C@H](Cc2ccccc2)NC(=O)[C@@H]2CCCN2C(=O)[C@@H]2CCCN2C(=O)[C@H](C(C)C)NC(=O)[C@H](CC(C)C)NC(=O)[C@H]([C@@H](C)CC)NC1=O` (cyclo(F[hPhe]LIILVPP)), the Activity with Splenocyte [1] amounted to 92%; in series [2], 47.19%. Also, the result in the series on B was Active.
For `CC[C@H](C)[C@@H]1NC(=O)[C@H](CC(C)C)NC(=O)[C@H](CCc2ccccc2)NC(=O)[C@H](CCc2ccccc2)NC(=O)[C@@H]2CCCN2C(=O)[C@@H]2CCCN2C(=O)[C@H](C(C)C)NC(=O)[C@H](CC(C)C)NC(=O)[C@H]([C@@H](C)CC)NC1=O` (cyclo(IILVPP[hPhe][hPhe]L)), the result in the series on Splenocyte [3] and in the series on B was Active.

The values above are taken from ChEMBL document CHEMBL1153776, “Synthesis and immunosuppressive activity of cyclolinopeptide A analogues containing homophenylalanine” (Eur J Med Chem, 2009).
